PG9 Ab binder – binds the HIV-1 gp120 antibody PG9. 360,000 tested, 0.43% active. TR-FRET gp120-PG9 antibody binding. AID 624416. inhibition, % at 6.7 µM; in the data active means inhibition above about 8.5%
NR2E3 ag-1 – agonists of human NR2E3 nuclear receptor; 360,000 tested, 0.35% active; inhibition of corepressor binding, % at 3.98 µM; CHO-S Gal4-NCOR/VP16-NR2E3 two-hybrid, luciferase; Q9Y5X4;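 active means inhibition above the mean of all tested compounds plus 3 SD, cut at about 70% in these data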;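 further: 0% = DMSO with NR2E3 transfected cells and 100% = cells lacking NR2E3 construct; higher means lower luciferase signal from less NR2E3 corepressor binding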
Target sequence (Q9Y5X4 whole entry, looked up, the tested form may be a part): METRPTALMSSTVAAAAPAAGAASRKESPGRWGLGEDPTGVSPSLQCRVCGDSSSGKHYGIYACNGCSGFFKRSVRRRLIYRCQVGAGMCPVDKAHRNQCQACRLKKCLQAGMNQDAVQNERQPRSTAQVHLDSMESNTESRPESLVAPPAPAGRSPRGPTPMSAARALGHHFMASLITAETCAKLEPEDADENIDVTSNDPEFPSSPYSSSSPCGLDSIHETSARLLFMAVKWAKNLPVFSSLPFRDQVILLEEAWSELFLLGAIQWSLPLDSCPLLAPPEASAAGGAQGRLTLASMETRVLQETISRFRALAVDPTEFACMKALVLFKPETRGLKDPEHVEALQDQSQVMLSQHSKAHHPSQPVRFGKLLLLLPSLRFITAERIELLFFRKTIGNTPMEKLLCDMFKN
NR2E3 ag-2 – activates human photoreceptor nuclear receptor NR2E3; inhibition of corepressor binding, % at 4.78 µM; 320,000 tested, 0.12% active; AID 2300; GST-NR2E3/biotin-RetCOR TR-FRET, 1536-well;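 active means percent inhibition above the cutoff of mean plus 3 SD of all tested compounds, set per screening campaign, cut at about 20% in these data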;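 further: 0% = DMSO wells and 100% = biotin wells as full block of FRET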
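System: GST-tagged NR2E3 plus biotinylated RetCOR corepressor; Buffer or medium: pH 7.5 Tris-based buffer; Probe or stimulus: RetCOR corepressor, biotinylated, 7 nM; Doses: compound at 4.8 µM, single dose; Schedule: 5 h incubation at 4 °C; Technique: time-resolved FRET; Evaluation: percent inhibition of TR-FRET ratio; Replication: one well per compound, singlicate testing.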
VLA-4 inh – inhibition in a human VLA-4 binding assay | inhibition, % (about 7 µM as worked out from the volumes in the protocol) | P13612 | 330,000 tested, 0.2% active | VLA-4 expressing cells, ligand binding flow cytometry | AID 2557; in the data active means inhibition above about 50%
NR1D1 modulator – modulators of human Rev-erb alpha DNA binding. P20393. Rev-erbα–FITC-DNA binding, fluorescence polarization, 90 min. activity, % at 10 µM. 370,000 tested, 0.79% active. AID 1259318;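 active means activity above about 14%, limit read from the data; passing the limit was not always enough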;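 further: 0% = DMSO wells with 35 nM protein and 100% = DMSO wells with 750 nM protein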
PG9 binder conf – PG9 antibody binding, confirmed; shares compounds with PG9 Ab binder; TR-FRET PG9 antibody binding, biochemical; inhibition, % at 6.7 µM; 1,500 tested, 90% active; in the data active means inhibition above about 9%
PGV04 counter – counter-screen for PG9 binders: binding control antibody PGV04; shares compounds with PG9 Ab binder; inhibition, % at 6.7 µM; TR-FRET PGV04 antibody-gp120 binding, biochemical; 1,500 tested, 95% active; AID 651604; in the data active means inhibition above about 9.5%
Rev-erbA confirm – confirmation of modulators of human Rev-erb alpha DNA binding | shares compounds with NR1D1 modulator | Rev-erb alpha FITC-DNA binding, fluorescence polarization, 90 min | activation, % at 25 µM | 3,000 tested, 61% active | AID 1259319;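 active means activation at or above a set limit, or at least 3 SD above the negative control mean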;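 further: 0% = 35 nM protein with DMSO and 100% = 750 nM protein high control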
RORg DNA counter – RORgamma DNA-binding activity, dose-response counter-screen | purified RORgamma protein-FITC-DNA binding, fluorescence polarization | IC50, µM | 910 tested, 8% active | shares compounds with NR1D1 modulator | AID 1259320;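 active means Compounds whose fitted half-maximal concentration for disrupting protein-DNA binding is below 10 micromolar; the record names Rev-erb in its text, so the target is in doubt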
* = called active by the depositor; i = inactive; . = no result shown. An excerpt weighted towards active compounds, which were near 1.6% of everything screened.

SMILES | PG9 Ab binder | NR2E3 ag-1 | NR2E3 ag-2 | VLA-4 inh | NR1D1 modulator | PG9 binder conf | PGV04 counter | Rev-erbA confirm | others
Cn1c(NC(=O)c2cccc(Cn3cc(Cl)cn3)c2)nc2ccccc21 | 51* | -121 | 1 | -3 | 25* | 37* | 53* | 1
O=C(Nc1cccc(-c2nc3ncccc3o2)c1)c1cc2ccccc2o1 | -1 | -59 | -4 | -14 | -3 | . | . | .
Cc1ccc(CN[C@@H]2CC[C@@]34CCCN3C(=O)CCC[C@H]4C2)cc1 | . | . | . | . | 1 | . | . | .
Cc1ccc(-c2cc3ncc(C#N)c(N)n3n2)cc1 | 37* | -74 | 17 | 2 | 47* | 48* | 63* | 12
O=C(COC(=O)c1cc(Br)ccc1O)Nc1cccnc1Cl | 38* | -28 | 3 | 3 | 66* | 13* | 31* | 39* | RORg DNA counter=>40
Cc1c(C#N)c(N)nc2c3c(sc12)NC(=O)CC3c1ccc(Cl)cc1 (stereo not drawn) | 18* | 16 | -1 | . | 65* | 16* | 33* | 45* | RORg DNA counter=>40
Cc1ccccc1CN1CCCCC(NC(=O)c2ccc(F)cc2)C1=O (stereo not drawn) | . | . | . | . | 1 | . | . | .
CCN(CCCNC(=O)CCn1c(=S)[nH]c2cc3c(cc2c1=O)OCO3)c1cccc(C)c1 | 10* | 13 | 3 | -3 | -1 | 12* | 14* | .
C=CCN(CC#CC1=CCCCC1)Cc1ccc(OC)cc1OC | . | . | . | . | 5 | . | . | .
CCN(CC)C(=O)c1ccc2c(=O)n(Cc3ccc4c(c3)OCO4)c(=S)[nH]c2c1 | 24* | -3 | 1 | -3 | 29* | 4 | 9 | 11
CCC[C@H]1[C@@H](OC(=O)Oc2ccc([N+](=O)[O-])cc2)CC[C@@]23CCCN2C(=O)CCC[C@@H]13 | . | . | . | . | -3 | . | . | .
N=C1C(c2nc3ccccc3s2)=C(O)CN1NC(=O)c1c[nH]c2ccccc12 | 12* | -1 | 0 | 1 | 32* | 22* | 39* | 51* | RORg DNA counter=>40
CCOC(=O)c1c(NC(=O)COC(=O)CCOc2ccccc2C)sc(C(=O)NC)c1C | 31* | 4 | 13 | 11 | 72* | 48* | 57* | 46* | RORg DNA counter=>40
CNC(=S)Nc1sc2c(c1C(=O)OC)CCC2 | -2 | -13 | 4 | 17 | 2 | . | . | .
CCOC(=O)c1cc2sc(C)cc2n1CC(=O)NCCc1ccccc1 | 55* | 25 | -16 | 12 | 32* | 49* | 53* | 13
CCn1c2ccccc2c2cc(NC(=O)COC(=O)c3cc(F)cc(F)c3)ccc21 | . | . | . | . | 3 | . | . | .
C=CCN1[C@@H](C)[C@H](c2ccccc2)Oc2cccc(N3CCCC(C)C3)c2S1(=O)=O (stereo partly drawn) | 1 | . | . | . | 1 | . | . | .
Cc1ccc(NC2=C/C(=N/S(=O)(=O)c3cccs3)c3ccccc3C2=O)cc1 | -5 | 14 | 2 | 1 | 0 | . | . | .
COc1ccc2cc(OCC(=O)NNC(=O)Nc3ccc(F)cc3)ccc2c1 | 23* | -3 | 3 | -2 | 42* | 34* | 45* | 35* | RORg DNA counter=3.1*
O=c1cc(-c2ccccc2)[nH]c2nc3ccccc3n12 | 13* | -142 | 5 | 23 | 24* | 20* | 32* | 17*
CC(=O)Nc1sc(C)c(C)c1C(=O)OCC(=O)NCc1ccc(F)cc1 | 9.3* | -22 | 5 | 2 | 17* | 13* | 19* | 16*
O=S1(=O)c2c(NCc3ccco3)cccc2Oc2ccccc2CN1Cc1cn(Cc2cccc(F)c2)nn1 | . | . | . | . | 0 | . | . | .
NNC(=O)CSc1c(-c2ccccc2)c2cc(Cl)ccc2[nH]c1=O | 1 | -4 | . | 5 | -1 | . | . | .
CCn1c2ccccc2c2cc(NC(=O)COC(=O)c3ccccc3F)ccc21 | 28* | -27 | 10 | 4 | 25* | 33* | 56* | 23*
CCOC(=O)[C@]12CCCC=C1N(CCCOC)C(=O)[C@@H]2CC(=O)NCc1cccc(C(F)(F)F)c1 | . | . | . | . | -7 | . | . | .
SMILES | PG9 Ab binder | NR2E3 ag-1 | NR2E3 ag-2 | VLA-4 inh | NR1D1 modulator | PG9 binder conf | PGV04 counter | Rev-erbA confirm | others
COc1ccc(/C=C2/SC(=S)N(Cc3ccccc3)C2=O)cc1O | 1 | -22 | . | -39 | -5 | . | . | .
CCCCNc1ccc2c(c1)OC[C@@H](CC(C)C)NS2(=O)=O | 0 | . | . | . | -9 | . | . | .
CCOc1ccc(C(=O)Nc2nc(C)c(C(=O)OC)s2)cc1 | 12* | -95 | 0 | 6 | 50* | 38* | 71* | 81* | RORg DNA counter=i
COc1ccc(CNC(=O)CS(=O)(=O)Cc2nc(-c3ccc(OC)cc3)oc2C)cc1 | 0 | -26 | -2 | 4 | 1 | . | . | .
COc1ccc(-c2nc(NC(=O)c3ccc(OCC(=O)Nc4ccc(F)cc4)c(OC)c3)sc2C)cc1 | 81* | -29 | 10 | -7 | 180* | 69* | 82* | 154* | RORg DNA counter=i
O=c1cc(-c2ccccc2)[nH]n1-c1ccccc1 | -2 | -21 | . | . | -1 | . | . | .
O=C(CSc1nc2nc3c(cc2c(=O)n1-c1ccccc1)CCCC3)Nc1ccccc1 | 18* | -7 | 0 | -14 | 27* | 31* | 46* | 20*
COc1ccc(Nc2cc3n(c(=O)n2)CCc2cc(OC)c(OC)cc2-3)cc1 | -2 | -56 | 4 | -2 | -1 | . | . | .
Cc1ccc2cc(C#N)c(SCC(=O)NNC(=O)Cc3ccccc3)nc2c1 | 20* | 0 | . | . | 52* | 38* | 41* | 44* | RORg DNA counter=>40
COc1ccc(C)c2sc(=NC(=O)c3ccccc3)n(C)c12 | 12* | -86 | 2 | -4 | 58* | 8 | 10* | 2
Cc1cccc(C)c1NC(=O)CSc1nc(C)c(CC(=O)c2ccc(Br)cc2)c(C)c1C#N | 26* | -56 | -9 | 0 | 141* | 53* | 70* | 78*
CCCC[C@H]1C2CC(OC(=O)Nc3ccc(Br)cc3)C(C2)[C@H]2CCCCN21 (stereo partly drawn) | . | . | . | . | 4 | . | . | .
CCCC(=O)Nc1sc(C)c(-c2ccc(OC)cc2)c1C#N | 9.1* | -18 | 0 | 0 | 24* | 19* | 23* | 28*
CC(C)c1ccc(NC(=O)CSc2nc(=O)[nH]c3c2CCCC3)cc1 | 0 | 12 | -3 | 18 | 6 | . | . | .
CCOC(=O)c1cccc2c(=O)c(C(=O)c3ccc(Cl)cc3)c(C(=O)OC)[nH]c12 | 21* | -4 | 0 | -2 | 50* | 11* | 19* | 37* | RORg DNA counter=>40
O=C(O)c1ccc(S(=O)(=O)N2CCCc3ccccc32)cc1 | 1 | -22 | 0 | 1 | -2 | . | . | .
COc1cc(OC)cc(-c2oc(=O)c3cc(OC)c(OC)cc3c2C#CCCO)c1 | 25* | -8 | . | -1 | 21* | 36* | 42* | -11
COC(=O)c1cn(NC(=O)Cc2cccc(OC)c2)c(=O)c2ccccc12 | -2 | 1 | -4 | 3 | -2 | . | . | .
